Data as given in ChEMBL document CHEMBL1799922, “Synthesis and antimycobacterial activity of prodrugs of indeno[2,1-c]quinoline derivatives” (Eur J Med Chem, 2011).
Values after ≈ are worked out from the molar mass of the structure shown.

Legend:
[1] = Cytotoxicity against human U937 cells assessed as cell viability at 1.25 ug/ml after 72 hrs by MTT assay; assay type: cell-based, U-937; settings: read-out: Activity
How it was run: (§1)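 U937 human monocytic cells plated at 1 × 10^5 cells/mL and allowed to adhere for 1 h at 37 °C in 5% CO2. Non-adherent cells were washed off with RPMI 1640. Adherent cells were exposed to compound in triplicate, with medium alone as the live control and 3% Tween 20 as the dead control. MTT (5 mg/mL in PBS) was then added for 3 h at 37 °C. Formazan was dissolved in 0.4 M HCl/isopropanol and absorbance read at 600 nm. Results are expressed as % cell viability.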

[2] = Selectivity index, ratio CC50 for human U937 cells to MIC for Mycobacterium tuberculosis H37Rv ATCC 27294; assay type: functional, U-937
[3] = Half life in 10% aqueous ammonia buffer at pH 8 assessed as hydrolysis to 2-bromo-6-(1H-imidazol-1-yl)-7H-indeno[2,1-c]quinolin-7-one oxime at 37 degC by LC-MS analysis; assay type: physicochemical
How it was run: (§2)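 Chemical hydrolysis: 1 mg prodrug dissolved in 1 mL of 10% aqueous ammonia in methanol (pH 8) and held in a thermostatted water bath at 37 °C, up to 24 h. Conversion to the parent oxime was followed by TLC and LC-MS. t1/2 is the time to 50% hydrolysis.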

[4] = tested on: Serum; assay: Stability of the compound in 80% human blood serum assessed as hydrolysis to 2-bromo-6-(1H-imidazol-1-yl)-7H-indeno[2,1-c]quinolin-7-one oxime at 1 mg after 24 hrs at 37 degC by LC-MS analysis; assay type: ADME, cell-free; design: scale not given: the % may be the effect or the level left
How it was run: (§3)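 Enzymatic hydrolysis: 1 mg prodrug dissolved in 1 mL ethanol, then 200 µL preheated human blood serum diluted to 80% with 0.16 M phosphate buffer (pH 7.4) was added. Samples were kept at 37 °C (24 h) and centrifuged 10 min at 10,000 rpm. Remaining prodrug in the supernatant was monitored by TLC and LC-MS. t1/2 is the time to 50% hydrolysis.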

[5] = Cytotoxicity against human U937 cells assessed as cell viability at 20 ug/ml after 72 hrs by MTT assay; assay type: cell-based, U-937; settings: read-out: Activity; how it was run: as §1
[6] = Half life in human blood serum by LC-MS analysis; assay type: ADME, cell-free, Plasma; how it was run: as §3
[7] = Cytotoxicity against human U937 cells assessed as cell viability at 5 ug/ml after 72 hrs by MTT assay; assay type: cell-based, U-937; settings: read-out: Activity; how it was run: as §1
[8] = Cytotoxicity against human U937 cells assessed as cell viability at 10 ug/ml after 72 hrs by MTT assay; assay type: cell-based, U-937; settings: read-out: Activity; how it was run: as §1
[9] = Octanol-water partition coefficient, log P of the compound at pH 7.4 at room temperature by UV spectrophotometric analysis; assay type: physicochemical
How it was run: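 Shake-flask method at room temperature: 1-octanol and phosphate buffer (pH 7.4) were pre-saturated by shaking for 24 h. Compound at 10^-4 M in equal volumes of both phases was shaken vigorously for 1 h, left to stand 15 min, then centrifuged 10 min at 10,000 rpm. UV absorbance of each phase was read at 280 nm against blanks, and P was taken as the octanol/water absorbance ratio.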

[10] = tested on: Mycobacterium tuberculosis; assay: Antimicrobial activity against Mycobacterium tuberculosis H37Rv ATCC 27294 after 16 to 24 hrs by microplate alamar blue assay; assay type: functional
How it was run: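 M. tuberculosis H37Rv inoculum 2×10^5 cfu/mL (100 µL) added to twofold dilutions in Middlebrook 7H12 medium; final test range 128 µM to 0.5 µM from 12.8 mM DMSO stocks. Incubated 37 °C; day 7 Tween 80 plus Alamar Blue added, further 16-24 h at 37 °C. Fluorescence ex 530/em 590 nm; MIC = lowest concentration giving >90% fluorescence reduction versus replicate bacteria-only controls. Rifampin, isoniazid controls.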

[11] = Stability of the compound in 10% aqueous ammonia buffer at pH 8 assessed as hydrolysis to 2-bromo-6-(1H-imidazol-1-yl)-7H-indeno[2,1-c]quinolin-7-one oxime at 1 mg at 37 degC by LC-MS analysis; assay type: physicochemical; design: scale not given: the % may be the effect or the level left; how it was run: as §2

CCC(=O)O/N=C1\c2ccccc2-c2c1c(-n1ccnc1)nc1ccc(Br)cc21
viability at 72 h, 1.25 ug/ml [1]: 84% | Selectivity Index [2]: >137 | half-life [3]: 48 h | Activity [4]: 90% | viability at 72 h, 20 ug/ml [5]: 67% | half-life [6]: 84 h | viability at 72 h, 5 ug/ml [7]: 86% | viability at 72 h, 10 ug/ml [8]: 75% | logD [9]: 1.2 | MIC [10]: 0.29 µg/mL (≈ 0.648 µM) | Activity [11]: 95%
